High-throughput results as filed in PubChem.
ABCB1 block: blocks JC-1 efflux by human ABCB1 transporter; P08183; CCRF-Adr cells, flow cytometry; inhibition, % at 6.6 µM; hit rate 0.067% among 190,000; AID 1326; in the data active = inhibition above about 40%;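 note: 0% = vehicle and 100% = reference inhibitor; higher value means more JC-1 retained so stronger ABCB1 efflux block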
MEKK2 WT-MEK5: raises or lowers MEK5 binding to wildtype human MEKK2 PB1 domain | Q9Y2U5 | bead flow cytometry, Alexa488-MEK5 binding to MEKK2 WT; actives lie on both sides | binding response (% of control), % at 10 µM | hit rate 1.1% among 290,000 | AID 1531; in the data active = binding response below about 67% or above about 130%
WT yeast gro inh: growth inhibition of WT yeast, mitochondrial fusion screen; mitochondrial fusion phenotypic screen, WT strain; inhibition, % at 10 µM; hit rate 2.1% among 190,000; AID 1362; in the data active = inhibition above about 58%; tested in S. cerevisiae
MEKK2 mut-MEK5: signal of MEK5 binding to mutant human MEKK2 PB1 domain; AID 1530; percent response, % at 10 µM; bead flow cytometry, Alexa488-MEK5 binding to MEKK2 mutant; hit rate 0.35% among 290,000; in the data active = percent response above about 24%, passing the limit was not always enough
MEKK3 PB1 HTS: modulators (inhibitors or enhancers) of MEK5 binding to human MEKK3 PB1 domain | Q99759 | bead-based flow cytometry, Alexa488-MEK5 binding to MEKK3; actives lie on both sides; 0 = blocked by unlabeled MEK5, 100 = vehicle | binding response (% of control), % at 10 µM | hit rate 1.4% among 290,000 | AID 1529;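 active = binding response more than 3 SD above or below the average of its plate-row segment, actives on both sides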;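 note: Alexa488 bead fluorescence after subtracting the streptavidin-only scavenger bead signal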
ABCG2 inh: inhibitors of human ABCG2 transporter, ABCB1 counter-screen; Q9UNQ0; IgMXP3 cells, JC-1 efflux, flow cytometry; inhibition, % at 6.6 µM; hit rate 0.1% among 190,000;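 active = inhibition above 80%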;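 note: 0% = DMSO and 100% = nicardipine control wells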
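material = IgMXP3 (ABCG2) plus far-red-tagged CCRF-Adr (ABCB1) cells | amount = 3 million cells/mL, equal mix of both lines | also added = JC-1 transporter substrate | dosing = one concentration, 6.6 µM final | schedule = 10 min at 25 °C | measured by = flow cytometric JC-1 green MFI at 530 nm | read-out basis = percent efflux inhibition, scaled nicardipine 100% to DMSO 0%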
MEKK2wt confirm: raises or lowers MEK5 binding to wildtype human MEKK2, retest; bead flow cytometry, Alexa488-MEK5 binding to MEKK2 WT; actives lie on both sides; hit rate 2.4% among 5,900; AID 1892; shares compounds with MEKK3 PB1 HTS; binding response (% of control), % at 10 µM; in the data active = binding response below about 16% or above about 210%; inactive = in between
MEKK2mut confirm: signal of MEK5 binding to mutant human MEKK2, retest | shares compounds with MEKK3 PB1 HTS | bead flow cytometry, Alexa488-MEK5 binding to MEKK2 mutant | percent response, % at 10 µM | hit rate 2% among 5,900 | AID 1893; in the data active = percent response mostly above about 71%, no sharp cut-off; inactive = mostly below about 38%;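 note: higher means compound restores mutant binding toward wildtype level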
MEKK3-MEK5 inh: MEKK3-MEK5 PB1 inhibition, single concentration confirmation. hit rate 1.8% among 5,900. binding response (% of control), % at 10 µM. shares compounds with MEKK3 PB1 HTS. bead flow cytometry, Alexa488-MEK5 binding to MEKK3; active compounds read low;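 active = binding response below 72% of control, or above a set upper limit, though filed actives all read lower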;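 note: 100% = DMSO only wells and 0% = binding blocked by excess unlabeled MEK5; lower values mean stronger disruption of MEK5 binding to MEKK3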
* = called active by the depositor; . = no result given; [ ] = another dose, or the depositor's remark. Shown are actives, neighbours in structure and some others; about 3.5% of the full set was active somewhere.

SMILES | ABCB1 block | MEKK2 WT-MEK5 | WT yeast gro inh | MEKK2 mut-MEK5 | MEKK3 PB1 HTS | ABCG2 inh | MEKK2wt confirm | MEKK2mut confirm | MEKK3-MEK5 inh
CC(=O)NC(Cc1ccc(N(CCCl)CCCl)cc1)C(=O)NCC(=O)NCC(=O)O (stereo unspecified) | 0.3 | 99.0 | -11.3 | -1.0 | 104.0 | 1.0 | . | . | .
CC(C)OCCCNC(=O)c1c(N)n(CC2CCCO2)c2nc3ccccc3nc12 (stereo unspecified) | 2.4 | 99.0 | 3.4 | 5.0 | 106.0 | 21.1 | . | . | .
Cc1nn(C)cc1/C=C1/CC2C3CC=C4CC(O)CCC4(C)C3CCC2(C)C1=O (stereo unspecified) | . | 108.0 | . | 2.0 | 101.0 | . | . | . | .
Cc1ccsc1C(=O)C1CCCN(Cc2cnc(N3CCCC3)s2)C1 (stereo unspecified) | 1.1 | 97.0 | -0.8 | -11.0 | 98.0 | 0.1 | . | . | .
C#CCN(C)C(C)Cc1ccccc1 (stereo unspecified) | 0.5 | 61.0*[inhibitor] | 17.4 | 3.0 | 69.0*[inhibitor] | 2.2 | 99.0 | -6.0 | 100.0
c1ccc2nc(OCCN3CC3)ccc2c1 | . | 181.0* | . | 32.0* | 108.0 | . | 135.0 | 15.0 | 103.0
CCOc1ccc(-c2cc(C)[n+](CCO)c(-c3ccc(OCC)cc3)c2)cc1 | 0.0 | 113.0 | -5.5 | 9.0 | 101.0 | -0.7 | . | . | .
CC(Cc1ccccc1)NC(N)=O (stereo unspecified) | . | 97.0 | . | 5.0 | 98.0 | . | . | . | .
Cc1nn(Cc2ccccc2Cl)c(C)c1C(=O)OCC(=O)NC1CCCC(C)C1C (stereo unspecified) | 3.2 | 104.0 | -8.9 | 1.0 | 141.0* | 4.5 | 103.0 | -1.0 | 101.0
CCOC(=O)C(O)(c1ccc(NC(=S)NC(=O)c2ccc(Cl)cc2Cl)cc1)C(F)(F)F (stereo unspecified) | -0.7 | 102.0 | 32.9 | -2.0 | 112.0 | -8.3 | . | . | .
CN[C@@H]1C[C@@H](c2ccc(Cl)c(Cl)c2)c2ccccc21 | . | 142.0* | 53.0 | 11.0 | 106.0 | -0.8 | 133.0 | 11.0 | 106.0
COc1ccc(CC(C)NCCC(c2ccccc2)c2ccccc2)cc1 (stereo unspecified) | . | 171.0* | . | 28.0* | 111.0 | . | 120.0 | 8.0 | 103.0
C=CCn1c(O)c(/C(C)=N/N2CCCCCC2)c(=O)[nH]c1=O | . | 101.0 | . | 1.0 | 103.0 | . | . | . | .
CC(NCc1ccc(Cl)c(Cl)c1)C(O)c1ccccc1 (stereo unspecified) | 0.4 | 98.0 | 25.0 | -7.0 | 97.0 | 0.9 | . | . | .
CCOC(=O)c1c(C)n(Cc2ccccc2)c2ccc(OCC(O)Cn3nc(C)cc3C)cc12 (stereo unspecified) | 2.9 | 97.0 | 66.1* | 0.0 | 99.0 | 10.3 | . | . | .
CC12CCC3C(CC=C4CC(O)CCC43C)C1C/C(=C\c1ccccc1F)C2=O (stereo unspecified) | 1.2 | 96.0 | 65.0* | -2.0 | 95.0 | 12.7 | . | . | .
c1ccc(C2NCCc3[nH]cnc32)cc1 (stereo unspecified) | . | 112.0 | . | 6.0 | 114.0 | . | . | . | .
Cc1ccc2c(c1)C(c1ccccc1)NCC(=O)N2 (stereo unspecified) | 0.1 | 88.0 | 6.2 | -11.0 | 74.0*[inhibitor] | 3.4 | 50.0 | -16.0 | 90.0
CCOC(=O)C(O)(c1ccc(NC(=S)NC(=O)c2ccc(Cl)cc2Cl)c(C)c1)C(F)(F)F (stereo unspecified) | -0.1 | 102.0 | 76.8* | 1.0 | 147.0* | 2.1 | 92.0 | -8.0 | 94.0
COC(=O)C(O)(c1ccc(NC(=S)NC(=O)c2ccc(Cl)cc2Cl)cc1)C(F)(F)F (stereo unspecified) | 0.1 | 106.0 | 27.4 | 3.0 | 148.0* | 1.1 | 92.0 | -4.0 | 102.0
Cc1cnc(NC(=O)CN2CCCCC2)s1 | . | 102.0 | . | 3.0 | 105.0 | . | . | . | .
